Experiments:
[1] = test system: Norovirus; test: Antiviral activity against Norovirus infected in human HG23 cells assessed as inhibition of viral replication after 24 hrs by qRT-PCR; assay type: functional; details: HG23, 24 h, read-out: ED50 (the source's name)
In short: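 HG23 cells (harbouring NV replicon), one day old and 80–90% confluent, exposed to each compound over 0 (mock-DMSO) to 20 μM. NV genome levels measured by qRT-PCR; ED50 for genome level taken at 24 hr post-treatment.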

[2] = Cytotoxicity against human HG23 cells after 48 hrs; assay type: cell-based; details: read-out: TD50
In short: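 HG23 cells (Norwalk virus replicon-harboring) exposed to each compound at 0 (mock-DMSO) to 320 μM for 48 hr; viability read with a cell cytotoxicity assay kit; median toxic dose (TD50) calculated.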

Structure (SMILES) | EC50 [1] [µM] | CC50 at 48 h [2] [µM]
O=C1NCCN1Cc1cccc(Oc2ccccc2)c1 | 8 | 95
CC(C)(C)OC(=O)CN1CCN(Cc2cccc(Oc3ccccc3)c2)C1=O | 12 | 55
O=C(O)CN1CCN(Cc2cccc(Oc3ccccc3)c2)C1=O | > 20 | 
O=C1N(CCN2CCOCC2)CCN1Cc1cccc(Oc2ccccc2)c1 | 16 | 120
O=C1N(CCN2CCN(CCN3CCN(Cc4cccc(Oc5ccccc5)c4)C3=O)CC2)CCN1Cc1cccc(Oc2ccccc2)c1 | 0.5 | 2.5
O=S1(=O)NCCCN1Cc1cccc(Oc2ccccc2)c1 | > 20 | 
O=C1NCCCN1Cc1cccc(Oc2ccccc2)c1 | > 20 | 
CC(C)(O)c1cn(Cc2cccc(Oc3ccccc3)c2)nn1 | > 20 | 
CCCCc1cn(Cc2cccc(Oc3ccccc3)c2)nn1 | 6 | 40
O=C(O)CCCc1cn(Cc2cccc(Oc3ccccc3)c2)nn1 | > 20 | 
C[Si](C)(C)c1cn(Cc2cccc(Oc3ccccc3)c2)nn1 | 7 | 30
c1ccc(Oc2cccc(Cn3ccnn3)c2)cc1 | 10 | 100
c1ccc(Oc2cccc(Cc3nn[nH]n3)c2)cc1 | > 20 | 
Cn1nnc(Cc2cccc(Oc3ccccc3)c2)n1 | > 20 | 
c1ccc(Oc2cccc(Cn3ccnc3)c2)cc1 | 8 | 35
O=C1CN(Cc2cccc(Oc3ccccc3)c2)S(=O)(=O)N1 | > 20 | 

Reference: ChEMBL document CHEMBL1828499, “Design and synthesis of inhibitors of noroviruses by scaffold hopping” (Bioorg Med Chem, 2011)
